# PubChem BioAssay AID485271 (The Scripps Research Institute Molecular Screening Center, 2010)
# Test: HCV J6/JFH-1 viral RNA reduction – Huh-7.5 cells, quantitative PCR, fluorescence, counter-screen for HCV core dimerization inhibitor project, late-stage follow-up (AID 485271)
# Settings: Huh-7.5 HCV J6/JFH-1 infection, RT-qPCR viral RNA
# In short: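 Test system: Huh-7.5 human hepatoma cells infected with HCV 2a J6/JFH-1 | Also added: HCV 2a J6/JFH-1 virus given together with compound | Detection: TaqMan RT-qPCR of viral RNA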
compound,measurement,setting,value
Cc1ccc(Cc2c(C)nc3nc(SCC(=O)NCCCN4CCCCCC4)nn3c2C)cc1,IC50,time point 1,6.6 µM
same,IC50,time point 2,12 µM
